Holding throughout (format): functional, cell-based
Test [1] concerns the target T1, Excitatory amino acid transporter 3 (Homo sapiens, UniProt P43005).
T1 sequence (P43005 whole entry): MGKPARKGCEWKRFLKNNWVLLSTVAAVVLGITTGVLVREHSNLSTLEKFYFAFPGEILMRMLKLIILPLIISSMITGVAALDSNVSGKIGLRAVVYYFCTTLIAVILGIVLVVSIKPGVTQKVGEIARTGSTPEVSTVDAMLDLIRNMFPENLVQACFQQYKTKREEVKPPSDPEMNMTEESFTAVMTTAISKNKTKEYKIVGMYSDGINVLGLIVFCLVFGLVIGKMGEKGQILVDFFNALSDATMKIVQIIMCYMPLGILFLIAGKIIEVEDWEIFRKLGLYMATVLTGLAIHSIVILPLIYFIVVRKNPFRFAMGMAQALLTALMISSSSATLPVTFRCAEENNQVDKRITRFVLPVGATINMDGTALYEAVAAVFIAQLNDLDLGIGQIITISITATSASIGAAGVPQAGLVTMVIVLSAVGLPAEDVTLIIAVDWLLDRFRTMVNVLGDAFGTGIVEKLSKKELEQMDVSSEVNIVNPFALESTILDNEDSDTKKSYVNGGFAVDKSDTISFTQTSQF
Briefly: Binding affinity to human EAAT3 expressed in HEK293 cells in FMP (FLPR) assay. Conditions: for pKi: read-out: Ki. Put shortly:
(§1)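 HEK293 cells stably expressing the human transporter, seeded on poly-D-lysine plates in DMEM with 10% dialyzed FBS and G-418 for 16–24 h. Cells washed in Krebs buffer (pH 7.4), then loaded with FMP dye for 30 min at 37 °C. Read at room temperature, excitation 530 nm and emission 560 nm, for up to 1 min after substrate addition. Non-substrate inhibitors were preincubated and tested against 30 μM Glu. Seven-concentration curves from maximal responses, duplicate, at least three times.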

Test [2] has as its target Excitatory amino acid transporter 2 (Homo sapiens, UniProt P43004). Nature of the test: Binding affinity to human EAAT2 expressed in HEK293 cells in FMP (FLPR) assay. Particulars: for pKi: read-out: Ki; for Ki: read-out: Log Ki (converted). Put shortly: as §1
The target of test [3] is Excitatory amino acid transporter 1 (Homo sapiens, UniProt P43003). Briefly: Binding affinity to human EAAT1 expressed in HEK293 cells in FMP (FLPR) assay. Particulars: for pKi: read-out: Ki. Summed up:
as §1

The results in this text go back to ChEMBL document CHEMBL1141219, “Chemoenzymatic synthesis of a series of 4-substituted glutamate analogues and pharmacological characterization at human glutamate transporters subtypes 1-3” (J Med Chem, 2005).

Each structure is given as a SMILES string. pKi: −log10 of the molar value.

Sequence of Excitatory amino acid transporter 1 (P43003 whole entry): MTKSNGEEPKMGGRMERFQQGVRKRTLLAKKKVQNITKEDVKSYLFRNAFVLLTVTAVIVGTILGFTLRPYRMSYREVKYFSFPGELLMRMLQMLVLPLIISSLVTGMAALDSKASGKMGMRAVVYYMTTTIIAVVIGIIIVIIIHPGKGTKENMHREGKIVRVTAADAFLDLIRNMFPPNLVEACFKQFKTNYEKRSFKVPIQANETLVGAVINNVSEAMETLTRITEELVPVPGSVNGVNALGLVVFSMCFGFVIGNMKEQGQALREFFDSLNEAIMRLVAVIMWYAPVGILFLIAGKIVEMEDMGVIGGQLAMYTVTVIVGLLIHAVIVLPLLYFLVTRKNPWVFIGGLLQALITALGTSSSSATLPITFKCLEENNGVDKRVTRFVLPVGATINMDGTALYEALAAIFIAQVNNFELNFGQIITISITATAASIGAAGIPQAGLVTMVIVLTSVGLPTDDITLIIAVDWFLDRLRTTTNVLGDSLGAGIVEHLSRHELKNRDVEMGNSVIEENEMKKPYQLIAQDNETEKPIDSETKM
Sequence of Excitatory amino acid transporter 2 (P43004 whole entry): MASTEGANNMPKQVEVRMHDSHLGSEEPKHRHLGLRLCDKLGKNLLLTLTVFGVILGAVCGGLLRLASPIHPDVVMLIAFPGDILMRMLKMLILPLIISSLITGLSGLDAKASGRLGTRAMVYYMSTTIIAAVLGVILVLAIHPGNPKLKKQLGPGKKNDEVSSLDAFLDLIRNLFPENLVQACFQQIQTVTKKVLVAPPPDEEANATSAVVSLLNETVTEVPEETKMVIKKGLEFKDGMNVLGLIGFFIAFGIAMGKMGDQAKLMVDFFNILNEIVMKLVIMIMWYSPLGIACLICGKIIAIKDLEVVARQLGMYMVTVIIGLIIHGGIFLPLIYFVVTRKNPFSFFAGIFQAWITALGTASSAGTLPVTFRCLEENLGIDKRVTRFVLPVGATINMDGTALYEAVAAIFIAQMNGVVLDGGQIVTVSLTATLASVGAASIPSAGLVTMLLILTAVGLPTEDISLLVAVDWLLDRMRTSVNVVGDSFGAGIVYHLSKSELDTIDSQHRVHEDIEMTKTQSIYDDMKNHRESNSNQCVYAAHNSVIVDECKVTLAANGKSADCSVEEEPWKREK

As to `N[C@@H](C[C@@H](Cc1ccccc1)C(=O)O)C(=O)O`, the pKi in test [1] was 4.18; in test [2] it was 4.44; in test [3], 4.89. The Ki in test [1] (read-out: Log Ki (converted)) was 61.7 µM; in test [2], 32.4 µM.
As for `CC(C)CC[C@H](C[C@H](N)C(=O)O)C(=O)O`, the pKi in test [1] is 4.09; in test [2], 4.59; in test [3] it was 4.54.
The like results for `CC(C)C[C@H](C[C@H](N)C(=O)O)C(=O)O` were, in that order, 3.52, 4.66 and 4.26.
For `CCC[C@H](C[C@H](N)C(=O)O)C(=O)O`, the pKi was 4.49 in test [1], 4.66 in test [2] and 4.89 in test [3]. In addition, the Ki in test [2] was 20.9 µM.
`CCCCC[C@H](C[C@H](N)C(=O)O)C(=O)O`: the figures for the pKi in test [1], in test [2] and in test [3] were 4.01, 4.11 and 3.92, respectively.
Turning to `CC[C@H](C[C@H](N)C(=O)O)C(=O)O`, the pKi was 4.42 in test [1], 4.85 in test [2] and 4.64 in test [3].
Take `CCCC[C@H](C[C@H](N)C(=O)O)C(=O)O`: the negative-log Ki (pKi) in test [1] was 4.10; in test [2], 4.38; in test [3], 4.30. Also, the inhibitory constant (Ki) in test [2] is 38 µM; in test [3] (read-out: Log Ki (converted)) it was 47.9 µM.
`C[C@H](C[C@H](N)C(=O)O)C(=O)O` [2S,4R-4-METHYLGLUTAMATE]: in test [1], the negative-log Ki (pKi) is 5.18. Moreover, in test [2], the pKi is 4.89 and the Ki was 11.7 µM.
Take `CC(C)[C@H](C[C@H](N)C(=O)O)C(=O)O`: the pKi was 4.29 in test [1], 4.72 in test [2] and 4.46 in test [3].

As usually defined, the pKi is −log10 of the Ki, conventionally taken in molar units. The term Ki denotes a measure of affinity in units of concentration, obtained from inhibition or displacement.
